This is a sample that favours compounds with a hit; in the whole collection about 2% have one here.
CAL PDZ FP-1: CAL PDZ peptide-binding inhibitors, primary screen, biochemical, fluorescence polarization, Cer-tagged CAL PDZ, HTS; Golgi-associated PDZ and coiled-coil motif-containing protein (Homo sapiens), Q9HD26; purified CAL PDZ, TMR-peptide fluorescence polarization, 1 h; inhibition, % at 20 µM; actives 0.02% (n = 330,000); AID 504414, 2011;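 active means highest replicate inhibition of at least 40%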
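material = purified tagged CAL PDZ domain construct (CerCALP) | buffer or medium = sodium phosphate/NaCl buffer pH 7.4 with TCEP, IgG, Thesit | reagent = TMR-labelled reporter peptide T*-PRC34 bound in PDZ groove | incubation = 1 h room-temperature incubation prior to read | measured by = fluorescence polarization (mP) | evaluation = percent inhibition from loss of millipolarization | control set = unlabelled peptide and DMSO controls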
dFosB act-1: activators of delta FosB homodimer, primary screen, biochemical, fluorescence polarization, TAMRA-CDK5 oligo, single point | actives 0.99% (n = 340,000) | purified delta FosB; percent of positive-control signal above neutral wells | Protein FosB (Mus musculus), P13346 | activation, % at 25 µM;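 active means mean activation above about 17%, with every replicate also reaching it, limit read from the data, passing the limit was not always enough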
PKA-R1A activ: activators of PKA-R1A holoenzyme, primary screen, biochemical, fluorescence polarization, Cy5-IP20, bovine R1A, mouse PKAc | AID 504707, 2011 | actives 0.083% (n = 340,000) | cAMP-dependent protein kinase type I-alpha regulatory subunit (Bos taurus) + … | activation, % at 11.4 µM | PKA-R1A dissociation; scaled: DMSO 0%, 113 µM cGMP 100%;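 active means percent activation above the mean of all tested compounds plus 3 SD, cut at about 19% in these data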;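 further: higher means more PKAc released from R1A so a rise in polarization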
NTR1 agonist: agonists of human NTR1, primary screen, imaging, U2OS cells, beta-arrestin-GFP, high content; activation, % at 20 µM; NTR1-U2OS beta-arrestin-GFP spot imaging, agonist mode; AID 493036, 2011; actives 0.17% (n = 330,000); Neurotensin receptor type 1 (Homo sapiens), P30989;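 active means activation at or above 40% of the spot to cytoplasm intensity ratio, with at least 20 cells analyzed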
PKA-R2B act: activators of PKA-R2B holoenzyme, primary screen, biochemical, fluorescence polarization, Cy5-IP20, human | activation, % at 11.4 µM | AID 504700, 2011 | actives 0.079% (n = 340,000) | PKA-R2B holoenzyme dissociation; R2B truncated from residue 108, S112A mutant; 0% DMSO only, 100% 113 µM cGMP | cAMP-dependent protein kinase catalytic subunit beta (Homo sapiens) + cAMP-dependent …;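 active means activation above a cutoff set at the mean over all compounds plus 3 SD, cut at about 18% in these data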;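 further: higher means more holoenzyme dissociation and a rise in polarization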
Target sequence (P31323 whole entry, looked up, other chains not shown, the tested form may be a part): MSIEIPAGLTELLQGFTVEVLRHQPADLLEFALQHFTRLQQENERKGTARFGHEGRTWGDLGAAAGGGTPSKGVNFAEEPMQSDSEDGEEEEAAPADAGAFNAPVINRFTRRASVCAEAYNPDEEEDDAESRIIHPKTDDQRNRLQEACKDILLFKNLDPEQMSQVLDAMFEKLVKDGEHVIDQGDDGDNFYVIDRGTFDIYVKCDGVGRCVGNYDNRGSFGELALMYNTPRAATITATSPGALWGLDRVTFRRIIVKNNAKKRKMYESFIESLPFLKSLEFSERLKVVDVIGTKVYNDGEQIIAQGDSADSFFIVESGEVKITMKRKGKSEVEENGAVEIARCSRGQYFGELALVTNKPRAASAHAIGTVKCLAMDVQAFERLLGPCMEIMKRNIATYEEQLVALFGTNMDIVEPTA
CAL PDZ FP-2: untagged CAL PDZ binding inhibitors, primary screen, biochemical, fluorescence polarization, HTS. Golgi-associated PDZ and coiled-coil motif-containing protein (Homo sapiens), Q9HD26. purified CAL PDZ, TMR-peptide fluorescence polarization, 1 h. inhibition, % at 24.9 µM. actives 0.92% (n = 300,000). AID 602252, 2012;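 active means mean inhibition of at least 30% with at least half of replicates also reaching 30%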
dFosB act-2: activators of mouse delta FosB DNA binding, confirmation, biochemical, fluorescence polarization, TAMRA-CDK5 oligo, cherry-picked samples; purified delta FosB; normalised: neutral wells 0, positive control 100; activation, % at 24.9 µM; 2,400 tested, under 10 active; shares compounds with dFosB act-1; AID 588690, 2011;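 active means highest replicate activation at or above 34% and every replicate reaching that threshold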;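 further: higher polarization means more probe DNA bound by delta FosB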
Large screens that a line does not name were inactive (follow-up assays come after a bar, where shown).

N#C/C(=C(/O)COC(=O)c1ccc2c(c1)OCCO2)c1nc2ccccc2[nH]1	dFosB act-1 39 | dFosB act-2 inactive
NC(=O)Cc1ccc(OCc2nn[nH]n2)cc1	none (no result: CAL PDZ FP-1, dFosB act-1, NTR1 agonist, CAL PDZ FP-2)
O=C(Nc1nc2c(Cl)ccc(Cl)c2s1)C1CC1	dFosB act-1 28 (no result: CAL PDZ FP-2) | dFosB act-2 inactive
CCOc1ccc(-n2nnnc2SCC(=O)Nc2ccc(NC(C)=O)cc2)cc1	dFosB act-1 19.4 (no result: CAL PDZ FP-2) | dFosB act-2 inactive
O=C(Nc1sc(-c2ccccc2)cc1C(=O)O)c1ccccc1	none
Cc1ccc(NC(=O)C=NOCC(=O)Nc2cc(C)cc(C)c2)cc1	dFosB act-1 25 | dFosB act-2 inactive
Cc1ccc(C)c(NC(=O)C2CC=CCC2C(=O)O)c1 (centres undefined)	none
CCc1nc(C)cn1S(=O)(=O)c1ccc2c(c1)OCCO2	none (no result: NTR1 agonist, CAL PDZ FP-2)
O=C(/C=C/c1ccc(Cl)cc1)Nc1nccs1	dFosB act-1 23 (no result: NTR1 agonist) | dFosB act-2 inactive
O=C(COc1ccc(/C=N/NC(=O)c2cc3ccccc3o2)cc1Br)Nc1ccccc1	dFosB act-1 66 | dFosB act-2 inactive
COc1cc(NS(=O)(=O)c2ccc(C)cc2)c2ncccc2c1	none
COc1cccc(NC(=O)Cn2nnc(C(=O)NCCc3ccccc3)c2N)c1	dFosB act-1 37.1 | dFosB act-2 inactive
CCN(CC)S(=O)(=O)c1ccc(/C=C/C(=O)OCC(=O)Nc2ccc(S(N)(=O)=O)cc2)cc1	dFosB act-1 116 (no result: CAL PDZ FP-2) | dFosB act-2 inactive
Cc1ccccc1OCC(=O)N/N=C/c1ccccn1	none
CCC[C@H](CN[C@@H](CNC)[C@H](C)CC)NCCc1cc(C(F)(F)F)cc(C(F)(F)F)c1	none
O=C(Nc1nc(-c2ccccc2Cl)cs1)c1cccnc1	dFosB act-1 29 | dFosB act-2 inactive
NS(=O)(=O)c1ccc(NC(=S)NC(=O)/C=C/c2cccs2)cc1	dFosB act-1 26 | dFosB act-2 inactive
O=C1OCC/C1=C\NCCCCCCCCN/C=C1\CCOC1=O	none (no result: CAL PDZ FP-1, dFosB act-1, NTR1 agonist, CAL PDZ FP-2)
CC(C)OCC(O)CN1CCN(CCN2C(=O)c3cccc4cccc(c34)C2=O)CC1 (centres undefined)	dFosB act-1 inconclusive
CCC(C)NC(=O)Cn1c(=O)n(CCCCCC(=O)Nc2ccccc2)c(=O)c2sccc21 (centres undefined)	dFosB act-1 18 | dFosB act-2 inactive
O=C(OC1CCOC1=O)C1CCN(S(=O)(=O)c2ccc(Cl)c(C(F)(F)F)c2)CC1 (centres undefined)	none
CC1(C2CC2)NC(=O)N(CC(=O)Nc2ccc(OC(F)F)cc2)C1=O (centres undefined)	none (no result: CAL PDZ FP-1, dFosB act-1, NTR1 agonist, CAL PDZ FP-2)
Cc1ccc(-c2cc(C(=O)Nc3cccnc3)[nH]n2)c(O)c1C	dFosB act-1 25 | dFosB act-2 inactive
O=C(NC(=S)NC(CO)Cc1ccccc1)c1ccc(F)cc1 (centres undefined)	none
C=C(CN(C)C)C(=O)c1ccc2c(c1)OCO2	none (no result: NTR1 agonist)
Cc1cccc(NC(=O)c2ccc(S(=O)(=O)NCc3ccco3)cc2)n1	dFosB act-1 33.1 | dFosB act-2 inactive
Cc1ccnc(NC(=O)c2cccc(NC(=O)c3ccc(Cl)c(Cl)c3)c2)c1	dFosB act-1 48.5 (no result: NTR1 agonist) | dFosB act-2 inactive
CCCn1nc(C(=O)Nc2cc(S(=O)(=O)Nc3ccc(OC)cc3)ccc2O)c2ccccc2c1=O	dFosB act-1 21 (no result: CAL PDZ FP-2) | dFosB act-2 inactive
